These results are taken from ChEMBL document CHEMBL3576784, “Azolylthioacetamide: A Highly Promising Scaffold for the Development of Metallo-β-lactamase Inhibitors” (ACS Med Chem Lett, 2015).

Chain of Beta-lactamase (O31272 whole entry): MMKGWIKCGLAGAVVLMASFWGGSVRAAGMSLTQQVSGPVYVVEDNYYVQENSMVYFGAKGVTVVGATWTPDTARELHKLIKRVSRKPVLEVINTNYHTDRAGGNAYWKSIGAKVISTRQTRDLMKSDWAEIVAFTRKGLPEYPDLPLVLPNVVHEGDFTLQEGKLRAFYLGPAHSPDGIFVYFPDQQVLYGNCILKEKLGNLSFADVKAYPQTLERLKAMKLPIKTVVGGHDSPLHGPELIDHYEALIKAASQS

The first experiment has as its target Beta-lactamase (Aeromonas veronii, UniProt O31272). Kind of experiment: Inhibition of Aeromonas veronii metallo-beta-lactamase ImiS expressed in Escherichia coli BL21(DE3) using imipenem substrate pre-incubated for 30 mins by Lineweaver-Burk plot method.
Conditions: not given; call rule not given here
Summed up: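 Purified enzyme; initial rates of imipenem hydrolysis followed by UV spectrophotometry (262 or 300 nm) in 50 mM Tris pH 7.0, 25 °C. Substrate 24–140 μM, inhibitor 0–10 μM. Rates in triplicate and averaged. Inhibition mode from Lineweaver–Burk plots. Ki from fits of initial velocity vs substrate concentration at each inhibitor level.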
As a reminder, the Ki is the equilibrium dissociation constant of an inhibitor or competing ligand from its target. Regarding `O=C(CSc1nnc(-c2ccccc2C(=O)O)[nH]1)NCc1ccccc1`, the inhibition constant (Ki) result was “Not Active”. Turning to `O=C(O)CCc1nnc(SCC(=O)Nc2nc3ccccc3s2)[nH]1`, the inhibition constant Ki entry is recorded as “Not Active”. With `O=C(O)CCCc1nnc(SCC(=O)Nc2nc3ccccc3[nH]2)[nH]1`, the Ki entry is recorded as “Not Active”.

Still in this experiment, the particulars now being: read-out: Ki.
Regarding `O=C(CSc1nnc(-c2ccccc2C(=O)O)[nH]1)Nc1ccccc1`, the Ki worked out at 1.8 µM.

With `O=C(CSc1nnc(-c2ccccc2C(=O)O)[nH]1)Nc1nc2ccccc2[nH]1`, the inhibition constant (Ki) stood at 3.6 µM.

In the case of `O=C(CSc1nnc(-c2ccccc2C(=O)O)[nH]1)Nc1nc2ccccc2s1`, the Ki was found to be 1.2 µM. For `O=C(CSc1nnc(-c2ccccc2C(=O)O)[nH]1)Nc1ccc(Cl)cc1`, the inhibitory constant (Ki) is 1.4 µM.

With `O=C(CSc1nnc(-c2ccccc2C(=O)O)[nH]1)Nc1ccc([N+](=O)[O-])cc1`, the Ki came out at 2.2 µM. Turning to `O=C(CSc1nnc(-c2ccccc2C(=O)O)[nH]1)Nc1ccccc1Cl`, the Ki is 2.3 µM. In the case of `O=C(CSc1nnc(-c2ccccc2C(=O)O)[nH]1)Nc1cccc(Cl)c1`, the Ki was determined as 2.4 µM.

Turning to `O=C(CSc1nnc(-c2ccccc2C(=O)O)[nH]1)Nc1ccccc1[N+](=O)[O-]`, the inhibitory constant (Ki) was 2.7 µM.

For the compound `O=C(CSc1nnc(-c2ccccc2C(=O)O)[nH]1)Nc1cccc([N+](=O)[O-])c1`, the Ki came out at 1.9 µM. With `O=C(O)CCc1nnc(SCC(=O)Nc2ccccc2)[nH]1`, the Ki was above 5000 µM.

As to `O=C(O)CCc1nnc(SCC(=O)Nc2nc3ccccc3[nH]2)[nH]1`, the Ki was above 2500 µM. For `O=C(O)CCc1nnc(SCC(=O)Nc2ccc(Cl)cc2)[nH]1`, the inhibitory constant (Ki) was above 5000 µM.
